Screens from PubChem.
CRFBP-R2 block: CRF-BP/CRF-R2 complex antagonism | AID 588475 | HEK293 CRF-R2/CRF-BP, CRF-induced calcium fluorescence | inhibition, % at 11.8 µM | 350,000 compounds, 0.59% hits;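 active = inhibition of the ligand-induced calcium signal above about 50% at the single tested concentration, limit read from the data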
Tn6 DDE FP: DD(E)-Tn6 binding inhibition, primary FP screen; P02675; Fibrin DD(E) TRITC-Tn6 fluorescence polarization displacement; inhibition, % at 8.3 µM; 370,000 compounds, 0.21% hits; AID 720509;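 active = inhibition above a per-campaign cutoff: mean of compounds within control limits plus 3 SD, cut at about 15% in these data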;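 note: 0% = median of all compound wells on the plate and 100% = blocking peptide control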
Target sequence (P02675 whole entry, looked up): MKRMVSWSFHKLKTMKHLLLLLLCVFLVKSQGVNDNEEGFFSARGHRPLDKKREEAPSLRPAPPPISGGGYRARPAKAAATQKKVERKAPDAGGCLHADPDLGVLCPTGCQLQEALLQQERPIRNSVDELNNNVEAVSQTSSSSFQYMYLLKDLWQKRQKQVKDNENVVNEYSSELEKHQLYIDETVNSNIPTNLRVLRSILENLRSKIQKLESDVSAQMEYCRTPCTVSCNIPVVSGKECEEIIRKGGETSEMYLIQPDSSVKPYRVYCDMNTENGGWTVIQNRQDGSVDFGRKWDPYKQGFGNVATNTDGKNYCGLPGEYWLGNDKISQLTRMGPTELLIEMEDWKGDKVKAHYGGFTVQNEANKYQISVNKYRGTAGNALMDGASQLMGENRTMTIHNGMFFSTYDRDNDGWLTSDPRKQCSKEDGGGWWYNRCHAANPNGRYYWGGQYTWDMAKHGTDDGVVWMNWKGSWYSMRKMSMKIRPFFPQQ
CRFR2-BP ag: agonists of human CRF-binding protein/CRF-R2 receptor complex; activation, % at 13.2 µM; AID 588473; 350,000 compounds, 0.46% hits; HEK293 CRF-R2/CRF-BP, calcium dye fluorescence (FLIPR); percent of saturating CRF peptide response;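 active = activation of at least 50%, plus an integration ratio under a set limit after plate pattern correction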;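 note: plate controls were neutral control wells without compound for no effect and CRF at EC100 for full effect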
Tn7 DDE FP: DD(E)-Tn7 binding inhibition, primary FP screen; FP displacement of FITC-Tn7 peptide from fibrin DD(E); 0% = median of compound wells per plate; 370,000 compounds, 0.13% hits; inhibition, % at 8.3 µM;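 active = inhibition above the mean of compounds falling within the control limits plus 3 SD of them, cut at about 14% in these data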;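 note: 0% = plate median of compound wells and 100% = 10 µM Aha-Tn7 peptide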
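Test system – human fibrin DD(E) · Times – 10 min preincubation, 3 h with tracer, room temperature · Detection – fluorescence polarization of the labelled Tn7 tracer · Measure – percent inhibition normalized to high-control wells · Benchmarks – high control wells with 10 µM unlabelled Aha-Tn7 peptide (full inhibition) · Repeats – singlicate testing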
The depositor's hits bear a star; x = no result given. Rows were chosen to be rich in hits. Some 1.2% of all compounds tested hit in one or more screens of this group.

SMILES	CRFBP-R2 block	Tn6 DDE FP	CRFR2-BP ag	Tn7 DDE FP
COc1ccc(S[C@]2(C(=O)N3CCOCC3)CC(=O)N(C(=O)/C=C/c3ccccc3)[C@@H]2c2ccc(OC)cc2)cc1	x	-1	x	7
CC1(C)CC(NCCC(c2ccccc2)c2ccco2)CCO1 (stereo not drawn)	97*	8	0	4
COc1cccc(CNC(=O)CN(c2ccc(C(C)C)cc2)S(=O)(=O)c2c(C)noc2C)c1	110*	-6	2	6
O=C(COC(=O)c1cc2ccccc2cc1O)NC1CCCCC1	87*	0	-1	5
C[C@@H]1CCCCO[C@@H](CN(C)Cc2ccncc2)[C@@H](C)CN([C@H](C)CO)C(=O)c2cc(NC(=O)c3ccccc3)ccc2O1	0	6	2	1
O=C(CN1C(=O)NC2(CCCc3ccccc32)C1=O)Nc1cc(F)ccc1F (stereo not drawn)	-1	1	-1	-1
CCOC(=O)C1=NN(C(=O)Cc2ccccc2)C(O)(c2ccc(Cl)cc2)C1 (stereo not drawn)	-26	1	-2	0
COc1ccc(Oc2nccc(-c3ccccc3)c2C#N)cc1	71*	-1	0	-7
Cc1cc(C)cc(NS(=O)(=O)c2ccc3[nH]cc(C(=O)N4CCc5ccccc54)c(=O)c3c2)c1	-101	-12	61*	3
CCN1CCN(c2c(/C=C3\SC(=S)N(Cc4ccco4)C3=O)c(C)c(C#N)c(=O)n2C)CC1	-95	-8	90*	-10
Oc1ccc2ccccc2c1/C=N/Nc1ccccc1	-5	-2	-2	-7
O=C(Cc1ccccc1)NCC(=O)OC(c1ccccc1)c1ccccc1	82*	-4	-1	0
O=S(=O)(NC1CCCC1)c1ccc(S(=O)(=O)NC2CCCC2)cc1	-71	-2	56*	3
O=C(Nc1cccc(Cl)c1)c1cccc(Oc2ccc([N+](=O)[O-])cc2Cl)c1	-6	-13	0	-1
CC(=O)Nc1ccc(OCC(C)CN2CCC(C(O)(c3ccccc3)c3ccccc3)CC2)cc1 (stereo not drawn)	x	-6	x	-2
CCCS(=O)(=O)NC(=O)C1(C)CCCN(C(=O)c2ccccc2Br)C1 (stereo not drawn)	x	7	x	-8
CCC1(c2ccccc2)NC(=O)N(CC(=O)Nc2ccc3c(c2)CCC3)C1=O (stereo not drawn)	-33	-4	-2	-1
O=S(=O)(NCC1(N2CCOCC2)CCCCC1)c1ccc(Cl)cc1C(F)(F)F	-49	-6	56*	-2
CC(C)CSc1nnc2[nH]c(=O)cc(N)n12	96*	2	1	5
CC1(C)CSC(=NCc2ccccc2)N1C(=O)c1cccc([N+](=O)[O-])c1	-95	-1	273*	-3
O=C(NCCc1ccccn1)c1ccc2c(c1)ncn2C1CCCCC1	x	-2	x	0
CC1(C)CC(=O)C2=C(C1)OC(/N=C/N1CCCC1)=C(C#N)C2c1ccccc1 (stereo not drawn)	103*	5	2	-1
CCOc1ccc2[nH]c(C)cc(=O)c2c1	1	2	2	-3
CCN(Cc1cn(Cc2ccc(C)cc2)nn1)S(=O)(=O)c1ccccc1Br	x	0	x	-2
CC1CC(C)(C)N(C(=O)CN2C(=O)c3ccccc3C2=O)c2ccccc21 (stereo not drawn)	-132	7	114*	-2
SMILES	CRFBP-R2 block	Tn6 DDE FP	CRFR2-BP ag	Tn7 DDE FP
COc1ccc(C2=CC(c3ccc(Cl)cc3)n3cnnc3N2)cc1OC (stereo not drawn)	-49	7	80*	7
Cc1ccc(O)c(C(=O)c2cc(C#N)c(=O)n(-c3nccs3)c2)c1	-108	-7	166*	-11
Nc1c(C(=O)N2CCCCCC2)oc2ccccc12	112*	3	0	2
Cc1c(NS(=O)(=O)c2cccc(C(=O)N3CCC(C(N)=O)CC3)c2)c(=O)n(-c2ccccc2)n1C	-13	0	0	-1
Cc1cc(N2CCOCC2)nc(N)n1	-61	1	164*	0
CCN(C(=O)CCc1nnc2ccc(N3CCC4(CC3)OCCO4)nn12)c1ccccc1	52*	8	0	-6
CCCCCCCCN1CN2Cc3ccc(C)cc3C2CS1(=O)=O (stereo not drawn)	x	-2	x	-6
O=C(O)C1C2C=CC(O2)C1C(=O)Nc1ccc(S(=O)(=O)N2CCc3ccccc32)cc1 (stereo not drawn)	2	-7	-1	2
O=C(O)c1ccc(NC2=C(Cl)C(=O)c3ccccc3C2=O)cc1	101*	3	-7	0
